# Measurements as given in ChEMBL document CHEMBL1145492, “Comparison of the phosphorylation of 4'-ethynyl 2',3'-dihydro-3'-deoxythymidine with that of other anti-human immunodeficiency virus thymidine analogs” (Antimicrob Agents Chemother, 2007).
# Assays:
# [1] = substrate: Cc1cn([C@H]2C=C[C@@H](COP(=O)(O)O)O2)c(=O)[nH]c1=O; experiment: (§1) Activity for human recombinant TMP kinase
# Outline: (§2)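 Substrate ranges were TMP 6.25–100 μM and analog MPs 6.25–250 μM. Reactions were stopped at various times with TCA and neutralized with trioctylamine/trichlorotrifluoroethane. Km and kcat came from Lineweaver-Burk plots. Relative efficiency is kcat/Km with D4TMP as 100%. Mean ± SD of three experiments.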
# [2] = substrate: Cc1cn([C@H]2C[C@H](O)[C@@H](COP(=O)(O)O)O2)c(=O)[nH]c1=O; experiment: as §1; outline: as §2
# [3] = substrate: Cc1cn([C@H]2C[C@H](N=[N+]=[N-])[C@@H](COP(=O)(O)O)O2)c(=O)[nH]c1=O; experiment: as §1; outline: as §2
protein,measurement,setting,value
"Thymidylate kinase (Homo sapiens), P23919 (protein) MAARRGALIVLEGVDRAGKSTQSRKLVEALCAAGHRAELLRFPERSTEIGKLLSSYLQKKSDVEDHSVHLLFSANRWEQVPLIKEKLSQGVTLVVDRYAFSGVAFTGAKENFSLDWCKQPDVGLPKPDLVLFLQLQLADAAKRGAFGHERYENGAFQERALRCFHQLMKDTTLNWKMVDASKSIEAVHEDIRVLSEDAIRTATEKPLGELWK",Km,[1],22 µM
same,kcat,[1],0.093 s⁻¹
same,Km,[2],8.3 µM
same,kcat,[2],1.8 s⁻¹
same,Km,[3],7.6 µM
same,kcat,[3],0.018 s⁻¹
